Screening data deposited in PubChem by several laboratories.
Tn7 DDE FP = inhibitors of Tn7 peptide binding to fibrin DD(E), primary screen, biochemical, fluorescence polarization, human fibrin, Tn7 probe; Fibrinogen beta chain (Homo sapiens), P02675; FP displacement of FITC-Tn7 peptide from fibrin DD(E); 0% = median of compound wells per plate; inhibition, % at 8.3 µM; 370,000 tested, 0.13% active;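 active means inhibition above the mean of compounds falling within the control limits plus 3 SD of them, cut at about 14% in these data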;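 further: 0% = plate median of compound wells and 100% = 10 µM Aha-Tn7 peptide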
Target sequence (P02675 whole entry, looked up): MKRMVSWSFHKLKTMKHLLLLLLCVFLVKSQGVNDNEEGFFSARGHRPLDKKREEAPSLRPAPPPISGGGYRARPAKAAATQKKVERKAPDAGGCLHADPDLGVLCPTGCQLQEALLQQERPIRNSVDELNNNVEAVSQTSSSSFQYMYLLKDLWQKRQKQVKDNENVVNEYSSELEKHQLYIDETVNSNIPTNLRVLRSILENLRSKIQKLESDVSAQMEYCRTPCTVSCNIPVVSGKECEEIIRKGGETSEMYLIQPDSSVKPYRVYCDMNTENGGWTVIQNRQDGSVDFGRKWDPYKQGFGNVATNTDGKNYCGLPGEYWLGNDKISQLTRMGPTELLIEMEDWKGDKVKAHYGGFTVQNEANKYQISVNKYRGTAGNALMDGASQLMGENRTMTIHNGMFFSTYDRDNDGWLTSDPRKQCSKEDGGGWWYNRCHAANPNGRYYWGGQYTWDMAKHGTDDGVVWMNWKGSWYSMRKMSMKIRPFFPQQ
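Measure: % inhibition scaled between sample-field median and high-control FP; Test system: human fibrin DD(E); Quantity: 2 µM final DD(E) protein; Doses: one dose, 8.3 µM nominal; Schedule: compound with protein 10 min, then 3 h after probe, room temperature; Detection: fluorescence polarization; Medium: Tris buffer with calcium and detergent, pH 7.8.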
Tn6 DDE FP = inhibitors of Tn6 peptide binding to fibrin DD(E), primary screen, biochemical, fluorescence polarization, human fibrin, Tn6 probe; AID 720509, 2013; Fibrinogen beta chain (Homo sapiens), P02675; Fibrin DD(E) TRITC-Tn6 fluorescence polarization displacement; 370,000 tested, 0.21% active; inhibition, % at 8.3 µM;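 active means inhibition above a per-campaign cutoff: mean of compounds within control limits plus 3 SD, cut at about 15% in these data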;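 further: 0% = median of all compound wells on the plate and 100% = blocking peptide control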
NRP1-CendR mod = modulators of CendR peptide binding to NRP-1, primary screen, biochemical, fluorescence polarization, uHTS | AID 602438, 2012 | Neuropilin-1 (Homo sapiens), O14786 | inhibition, % at 25 µM | 360,000 tested, 0.85% active | FAM-RPARPAR peptide binding to NRP-1;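 active means inhibition or corrected inhibition above about 18%, plus a signal ratio from 0.5 to 1.5, limit read from the data, passing the limit was not always enough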
aDG glyco up = activators of alpha-DG glycosylation, primary screen, uHTS, Pro5-aDG cells, AlphaScreen | alpha-DG glycosylation AlphaScreen (IIH6); 0% Pro5, 100% B10-LARGE cell signal | activation, % at 10 µM | 360,000 tested, 0.22% active | AID 624168, 2012;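 active means activation of at least 8% versus controls, or a plate z-score of at least 8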;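 further: Pro5 are CHO cells carrying HIG-tagged alpha-DG that lacks glycosylation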
* marks the source's active call; other numbers are inactive results. Only some compounds are listed: those with a hit (about 1.3% of all), similar ones and a draw of the others.

Screening O=C(Nc1ccc(-c2nnc3n2CCCCC3)cc1)c1ccco1 returned Tn7 DDE FP 4.1, Tn6 DDE FP -1.1, NRP1-CendR mod 33.6* and aDG glyco up -0.4.
For COc1ccc(C(C(=O)N(C)C2CCCC2)N(Cc2ccc(F)cc2)C(=O)c2ncn[nH]2)cc1OC (configuration not stated) the results were Tn7 DDE FP 8.3 and Tn6 DDE FP -2.3.
`O=C(NCCNS(=O)(=O)c1ccc(C(F)(F)F)cc1)N1CCOCC1` gave Tn7 DDE FP -0.2, Tn6 DDE FP 1.0, NRP1-CendR mod 13.0 and aDG glyco up 0.0.
For COc1cc(-c2cc3nc(NCc4ccco4)ccn3n2)cc(OC)c1OC the results were Tn7 DDE FP 9.3, Tn6 DDE FP -3.9, NRP1-CendR mod -14.3 and aDG glyco up -0.1.
For COc1ccc(S(=O)(=O)N(C(=O)c2ccco2)c2cc3sc(=O)oc3c3ccccc23)cc1 the results were Tn7 DDE FP -0.1, Tn6 DDE FP -10.7, NRP1-CendR mod 3.6 and aDG glyco up 7.6*.
Screening O=C(N1CCCCCC1)N1CCN(C(=O)N2CCCCC2)CC1 returned Tn7 DDE FP 0.4, Tn6 DDE FP 0.1, NRP1-CendR mod 28.2* and aDG glyco up 0.2.
`Cc1cc(=O)n2nc(N3CCCC(C(=O)N4CCOCC4)C3)sc2n1` (configuration not stated) gave Tn7 DDE FP 0.1, Tn6 DDE FP -2.1, NRP1-CendR mod 44.4* and aDG glyco up -0.1.
Screening C=CCNc1nc2cc(-c3ccccc3C)sc2c(=O)n1C returned Tn7 DDE FP 3.1, Tn6 DDE FP 0.0, NRP1-CendR mod -12.6 and aDG glyco up -0.3.
Screening Cc1ccc(NC(=O)c2cc(-c3cc(F)ccc3OCC3CCCO3)n[nH]2)cc1NS(C)(=O)=O (configuration not stated) returned Tn7 DDE FP -2.1, Tn6 DDE FP 9.4, NRP1-CendR mod 27.9* and aDG glyco up -0.6.
C=CCN1C(=O)/C(=C2/Sc3ccccc3N2CCCS(=O)(=O)O)SC1=S was read as Tn7 DDE FP 5.7, Tn6 DDE FP -3.7, NRP1-CendR mod -35.1 and aDG glyco up 0.3.
CCC[C@H]1[C@@H](OC(=O)NC(CC)CC)CC[C@@]23CCCN2C(=O)CCC[C@@H]13 was read as Tn7 DDE FP 0.9 and Tn6 DDE FP 8.4.
Screening OCC1OC(C(N=Nc2ccccc2)=NNc2ccccc2)C(O)C1O (configuration not stated) returned Tn7 DDE FP -1.0 and Tn6 DDE FP -4.2.
`COc1ccccc1NC(=O)N(Cc1ccco1)Cc1cc2cccc(C)c2[nH]c1=O` gave Tn7 DDE FP 0.1, Tn6 DDE FP 2.1, NRP1-CendR mod 26.1* and aDG glyco up 0.2.
`CCOc1ccccc1N1CCN(C(=O)c2ccncc2)CC1` gave Tn7 DDE FP 7.9, Tn6 DDE FP 3.1, NRP1-CendR mod 43.2* and aDG glyco up 0.1.
Screening O=C(Nc1cccc(F)c1)OCCN1CCCC12CCC(c1ccccc1)CC2 (configuration not stated) returned Tn7 DDE FP -5.0 and Tn6 DDE FP 4.5.
`CN1CCN(c2ccc3sc(-n4ccc5ccccc54)nc3c2)CC1` gave Tn7 DDE FP -3.1, Tn6 DDE FP 2.0, NRP1-CendR mod -5.9 and aDG glyco up -0.1.
`O=C(NCc1ccc(F)cc1)c1cccnc1C(=O)O` gave Tn7 DDE FP 3.8, Tn6 DDE FP 5.2, NRP1-CendR mod 26.8* and aDG glyco up -0.1.
`Cc1cc(NC(=O)COC(=O)c2ccc(NS(=O)(=O)c3ccc(C)c(C)c3)cc2)no1` gave Tn7 DDE FP -6.9, Tn6 DDE FP -4.4, NRP1-CendR mod 3.3 and aDG glyco up 0.3.
For Cc1cc(NS(=O)(=O)c2ccc(NC(=O)CSc3nnc(-c4cccnc4)n3-c3ccccc3)cc2)nc(C)n1 the results were Tn7 DDE FP -1.6 and Tn6 DDE FP 3.2.
`Cc1cc2oc(=O)cc(-c3cc4ccccc4o3)c2cc1O` gave Tn7 DDE FP 0.4, Tn6 DDE FP -4.0, NRP1-CendR mod 22.2 and aDG glyco up -0.1.
Screening CCOc1ccc(NC(=O)[C@@H](NC(=O)c2ccccc2Br)C(C)C)cc1 returned Tn7 DDE FP 5.3, Tn6 DDE FP -1.6, NRP1-CendR mod -0.3 and aDG glyco up 0.0.
Screening C[C@H]1CN[C@H](CCO)/C1=C\c1ccccc1 returned Tn7 DDE FP -5.8, Tn6 DDE FP 2.0, NRP1-CendR mod -0.1 and aDG glyco up 3.0.
O=C(O)[C@@H]1CCCN(S(=O)(=O)c2cccc3cccnc23)C1 was read as Tn7 DDE FP -4.2, Tn6 DDE FP -5.0, NRP1-CendR mod 26.2* and aDG glyco up 0.2.
CC1=N/C(=C\c2ccc([N+](=O)[O-])cc2)C(=O)N1c1ccc(C)c(Cl)c1 was read as Tn7 DDE FP 9.6 and Tn6 DDE FP -0.5.
Screening Cn1c(=O)c2c(nc(CN3CCOCC3)n2CCN2CCOCC2)n(C)c1=O returned NRP1-CendR mod 26.8* and aDG glyco up 0.1.
Screening O=S(=O)(NCc1ccccc1)c1ccc(-c2cnc(C3CC3)o2)cc1 returned Tn7 DDE FP -7.4, Tn6 DDE FP 3.8, NRP1-CendR mod 5.8 and aDG glyco up 0.6.
`CC(C)=CCC/C(C)=C/CNC(=O)C[C@H]1C[C@H](C(=O)N(C(C)C)C(C)C)[C@@]2(C)c3[nH]c4ccc(Cl)cc4c3CCN2C1=O` gave Tn7 DDE FP -5.7, Tn6 DDE FP 4.3, NRP1-CendR mod 27.1* and aDG glyco up -0.1.
Cc1ccc(S(=O)(=O)N2CCCCC2C(=O)O)s1 (configuration not stated) was read as Tn7 DDE FP -8.9, Tn6 DDE FP 3.2, NRP1-CendR mod 45.7* and aDG glyco up 0.5.
Screening Cc1ccc(CN2CCC2(C)C(=O)NC(C)C)cc1 (configuration not stated) returned Tn7 DDE FP -1.5, Tn6 DDE FP 0.7, NRP1-CendR mod 3.2 and aDG glyco up -0.3.
For CC1(C)CC(=O)N(CC(=O)N2CCN(c3ccc(F)cc3)CC2)c2ccccc2S1(=O)=O the results were Tn7 DDE FP -0.5 and Tn6 DDE FP 1.6.
For CCN(C(=O)COC(=O)CNC(=O)c1ccc(F)cc1)C1CCS(=O)(=O)C1 (configuration not stated) the results were Tn7 DDE FP 2.7, Tn6 DDE FP 0.3, NRP1-CendR mod 28.0* and aDG glyco up -0.4.
Screening CC1(Cc2cc(Cl)ccc2C(F)(F)F)C(=O)Nc2c(Cl)cccc21 (configuration not stated) returned Tn7 DDE FP 2.4, Tn6 DDE FP 1.4, NRP1-CendR mod 8.9 and aDG glyco up 0.3.
Screening CCc1cc2c(nc1CC)CCCN2S(=O)(=O)c1ccc(C)cc1 returned Tn7 DDE FP 6.9 and Tn6 DDE FP 8.5.
`CC[C@@]12C(=O)N(c3ccc(C)cc3)C(=O)N1[C@H](c1cccc(C)c1)[C@@H]1C(=O)N(Cc3ccccc3)C(=O)[C@@H]12` gave Tn7 DDE FP 8.5, Tn6 DDE FP 0.3, NRP1-CendR mod 8.7 and aDG glyco up -0.1.
`O=C(NCCc1ccccc1)C1CCCN(S(=O)(=O)c2cccc3nonc23)C1` (configuration not stated) gave Tn7 DDE FP 13.9*, Tn6 DDE FP 5.7, NRP1-CendR mod 0.4 and aDG glyco up 0.2.
For O=c1nc2s/c(=C\c3ccc(-c4ccccc4[N+](=O)[O-])o3)c(=O)n2nc1-c1ccccc1 the results were Tn7 DDE FP 8.9, Tn6 DDE FP 4.6, NRP1-CendR mod 35.7* and aDG glyco up 0.1.
